In ChEMBL document CHEMBL4000155, “Synthesis and Antileukemic Activities of Piperlongumine and HDAC Inhibitor Hybrids against Acute Myeloid Leukemia Cells” (J Med Chem, 2016) one finds Activity, IC50 and Stability data, which are given here for two compounds.

Each structure is given as a SMILES string. The source made the active and inactive calls. No cut-off for these calls is given here.

Data set [1] relates to U-937. In words: Induction of apoptosis in p53 null human U937 cells at 2 uM after 24 hrs in presence of SAHA by annexin V-FITC/PI staining based flow cytometry. Type of data set: functional. Put shortly:
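Human U937 AML cells (p53 null) in RPMI 1640 with 10% FBS, 2 mM L-glutamine, penicillin/streptomycin, 37 °C, 5% CO2. Exposed 24 h to compound alone or with SAHA; vehicle DMSO < 0.1% v/v. Annexin V-FITC/PI staining and flow cytometry, reported as % Annexin V+ cells. Three independent experiments in triplicate; one representative shown. EC50 taken as concentration giving 50% Annexin V+ cells versus vehicle.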

Data set [2] concerns HL-60. In words: Antiproliferative activity against human HL60 cells after 72 hrs in presence of SAHA by MTT assay. Type of data set: functional, cell-based. The conditions noted are these: HL-60, 72 h. Put shortly:
(§1)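 AML cell lines grown in RPMI 1640 with 10% FBS (20% for MOLM-13), 2 mM L-glutamine and penicillin/streptomycin at 37 °C, 5% CO2. Ara-C-resistant HL-60 and CMK sublines came from stepwise cytarabine selection and were kept in 600 nM or 300 nM cytarabine respectively. Cells were treated 72 h. MTT 0.05 mg/mL, 3 h at 37 °C, DMSO solubilization, absorbance at 570 nm. IC50 given ± SEM.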

For data set [3], the system named is U-937. In words: Induction of apoptosis in p53 null human U937 cells assessed as caspase 3 cleavage at 2 uM after 24 hrs in presence of SAHA by Western blot analysis. Type of data set: functional, cell-based. The method, boiled down:
(§2)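 U937 cells exposed for 24 h. Lysates with protease/phosphatase inhibitors were separated by SDS-PAGE, transferred to PVDF and probed for PARP and cleaved caspase-3, with β-actin as loading control.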

For data set [4], the system named is MOLM-13. In words: Antiproliferative activity against human MOLM13 cells harboring wild type p53/FLT3-ITD mutant after 72 hrs in presence of SAHA by MTT assay. The data set is classed as functional, cell-based. The note with it: MOLM-13, 72 h. The method, boiled down: as §1
The test system of the next data set is OCI-AML-3. The experiment in a line: Antiproliferative activity against human OCI-AML3 cells after 72 hrs in presence of SAHA by MTT assay. The data set is classed as functional, cell-based. The note with it: OCI-AML-3, 72 h. Put shortly:
as §1

The subject of data set [5] is U-937. The experiment in a line: Cytotoxicity against p53 null human U937 cells assessed as decrease in cell viability at 0.5 to 5 uM after 24 hrs in presence of SAHA by MTT assay. The data set is classed as functional, cell-based. Put shortly: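 MCF-10A (DMEM/F12, 5% horse serum, hydrocortisone, cholera toxin, insulin, EGF) and U937 (RPMI 1640, 10% FBS) were exposed to 0.5–5 μM, alone or PL+SAHA 1:1, for 24 h. MTT 0.05 mg/mL, 3 h at 37 °C, DMSO solubilization, A570. Viability given as mean ± SD of four to six independent experiments. DMSO <0.1% vehicle control.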

Data set [6] concerns HL-60. In words: Antiproliferative activity against Ara-C resistant human HL60 cells after 72 hrs in presence of SAHA by MTT assay. The note with it: HL-60, 72 h. The data set is classed as functional, cell-based. The method, boiled down:
as §1

Data set [7] in a line: Stability of the compound in human U937 cell lysate at 50 uM incubated for 1.5 hrs in presence of GSH by HPLC analysis. The data set is classed as ADME, cell-based. The conditions noted are these: u-937, 1.5 h.
Data set [8] has as its system U-937. In words: Induction of apoptosis in p53 null human U937 cells assessed as PARP-1 cleavage after 24 hrs by Western blot analysis. Type of data set: functional, cell-based. Put shortly: as §2
Data set [9] relates to U-937. The experiment in a line: Induction of apoptosis in p53 null human U937 cells assessed as caspase 3 cleavage after 24 hrs by Western blot analysis. The data set is classed as functional, cell-based. Put shortly: as §2
Data set [10] deals with MOLM-13. In words: Induction of apoptosis in human MOLM13 cells harboring wild type p53/FLT3-ITD mutant at 2 uM after 24 hrs by annexin V-FITC/PI staining based flow cytometry. Type of data set: functional. The method, boiled down:
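Cells treated 24 h, single agents or SAHA+PL at 1:1 (each drug at the stated concentration). Annexin V-FITC/PI kit staining, then flow cytometry, reported as % Annexin V+ cells. Three independent experiments in triplicate, with data from one representative experiment. DMSO <0.1% vehicle control.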

Data set [11] in a line: Chemical stability of the compound in pH 7.4 phosphate buffer at 50 uM incubated up to 4 hrs in presence of GSH by HPLC analysis. Type of data set: physicochemical. The note with it: pH 7.4, 4 h. Put shortly:
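Compound at 50 μM incubated with or without 5 mM GSH in phosphate buffer pH 7.4 at 37 °C for up to 4 h. Mixtures analysed by HPLC with water/0.1% formic acid/10% methanol versus 0.1% formic acid in acetonitrile, 0.5 mL/min, 10–80% B gradient over 18 min.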

As for `COc1cc(/C=C/C(=O)N2CCC=CC2=O)cc(OC)c1OC` [PIPLARTINE], the Activity in the data set on U-937 [1] was 62.5%. For the same compound, the IC50 turned out to be 529 nM with HL-60 [2], 934 nM in the data set on MOLM-13 [4], 1110 nM in the data set on OCI-AML-3 and 1130 nM in the data set with HL-60 [6]. Moreover, the result in the data set on U-937 [3] and with U-937 [5] was Active.

For the compound `COc1cc(/C=C/C(=O)N2CCC=CC2=O)cc(OC)c1OCCCCCCC(=O)NO`, the Stability result in [7] is given as “Unstable”; in [11], “Stable”. The values for the Activity result in the data set with U-937 [8], in the data set with U-937 [9] and in the data set on MOLM-13 [10] were “Dose-dependent effect”, “Dose-dependent effect” and 65.9%, respectively.
